MLL AF4-AF9 inh – inhibitors of AF4 peptide binding to AF9, primary screen, biochemical, AlphaScreen, biotin-AF4 peptide, FLAG-AF9, single point; inhibition, % at 10 µM; Protein AF-9 (Homo sapiens), P42568; AID 651704, 2012; actives 0.47% (n = 350,000);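 active = every replicate reaching a set inhibition limit, whatever the replicate mean, cut at about 25% in these data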;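 note: 0% = plate neutral control median and 100% = total signal loss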
FN deposit inh – inhibitors of fibronectin matrix deposition, primary screen, AH1F cells, Alexa488-fibronectin fluorescence, plate reader | AH1F fibroblasts, overnight | inhibition, % at 12.6 µM | actives 0.086% (n = 350,000);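 active = mean inhibition across replicates of 30% or more, regardless of how many single replicates reach that level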;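 note: positive control wells lacked labelled fibronectin entirely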
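Assay system: AH1F fibroblasts / Quantity: 10000 cells per well / Medium: DMEM plus 2% serum, read in PBS / Reagent: labelled fibronectin 24 nM / Dosing: single dose, pinned / Times: 1 h cell attachment, overnight exposure to compound and label / Signal: fluorescence, ex 485 nm, em 525 nm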
NSD2 HMT inh – NSD2 histone methyltransferase inhibitors, primary screen, biochemical, AlphaScreen, single concentration, set 2; inhibition, % at 12.5 µM; Histone-lysine N-methyltransferase NSD2 (Homo sapiens), O96028; NSD2 peptide methylation, 120 min; actives 0.54% (n = 310,000); AID 743445, 2014; in the data active = inhibition above about 50%
N-glyco inh – increase of ERlucT glycosylation luciferase signal, primary screen, N-linked glycosylation inhibitor project, D54 ERlucT cells, luminescence, set 2; D54 ERlucT glycosylation luciferase reporter, 24 h; percent of 100 nM tunicamycin response; AID 588692, 2011; reporter increase, % at 12.5 µM; actives 0.23% (n = 360,000);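 active = mean luciferase reporter signal, scaled so untreated is 0 and the glycosylation-blocking control 100, at or above a set limit in every replicate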;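 note: luciferase carries N-glycosylation sites so blocking glycosylation raises the light; 0% = median of neutral control wells and 100% = median of 100 nM tunicamycin wells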
RAD54 inh – inhibitors of human RAD54 branch migration, primary screen, biochemical, fluorescence, single point; DNA repair and recombination protein RAD54-like (Homo sapiens), Q92698; RAD54 Holliday junction branch migration, FAM/BHQ fluorescence; inhibition, % at 10.4 µM; actives 0.14% (n = 360,000);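 active = mean normalized replicate activity at least 40 and at least half of replicates scoring 40 or more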;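 note: 0% = median of neutral control wells and 100% = median of positive control wells; inhibitors cause a drop in the FAM fluorescence signal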
RAD52 anneal inh – RAD52 DNA annealing inhibitors, primary screen, biochemical, FRET, single point, set 2 | actives 0.46% (n = 360,000) | recombinant RAD52 DNA annealing, FRET fluorescence | inhibition, % at 18.7 µM | DNA repair protein RAD52 homolog (Homo sapiens), P43351;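 active = every replicate showing at least 50% inhibition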
Target sequence (P43351 whole entry, looked up): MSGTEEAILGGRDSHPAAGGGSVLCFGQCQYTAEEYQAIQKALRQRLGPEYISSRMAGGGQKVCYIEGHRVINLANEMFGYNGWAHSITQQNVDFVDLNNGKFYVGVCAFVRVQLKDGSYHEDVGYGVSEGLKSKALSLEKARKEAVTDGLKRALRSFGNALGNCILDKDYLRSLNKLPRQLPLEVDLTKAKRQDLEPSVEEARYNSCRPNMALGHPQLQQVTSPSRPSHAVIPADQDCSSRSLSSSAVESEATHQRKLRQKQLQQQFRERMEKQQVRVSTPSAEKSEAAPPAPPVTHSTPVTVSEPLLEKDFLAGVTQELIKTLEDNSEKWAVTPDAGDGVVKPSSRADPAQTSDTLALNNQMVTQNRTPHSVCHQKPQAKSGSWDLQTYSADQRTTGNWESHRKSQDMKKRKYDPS
Numbers without * were called inactive; nt = no result shown; ! = a repeat was not active. An excerpt weighted towards active compounds, which were near 1.2% of everything screened.

SMILES | MLL AF4-AF9 inh | FN deposit inh | NSD2 HMT inh | N-glyco inh | RAD54 inh | RAD52 anneal inh
C=CCC[C@H](Cc1ccc(F)cc1)C(=O)OC[C@H](Cc1c[nH]c2ccccc12)NC(=O)[C@@H](CC=C)CC(=O)N[C@@H](CO)Cc1ccccc1 | 2 | 32* | nt | -10 | 10 | -12
CN(C)Cc1cc2ccccc2c2c1COC2 | 32* | -14 | 3 | 0 | -7 | 4
CCOC(=O)c1c(C)oc2c1c(CN1CCN(C(=O)OCC)CC1)c(O)c1ccccc12 | 9 | 4 | 0 | 0 | nt | -7
C[C@H]1CCCCO[C@H](CN(C)S(=O)(=O)c2cn(C)cn2)[C@@H](C)CN([C@@H](C)CO)C(=O)c2cc(NS(=O)(=O)c3cn(C)cn3)ccc2O1 | -11 | -10 | nt | nt | -10 | 1
COc1ccc(-c2ccc3c(c2)[C@@H]2[C@@H](CCN2C(=O)NC2CCCC2)[C@H](CO)N3C)cc1 | 36* | 0 | nt | nt | nt | -1
COc1cc(C(=O)NCC2(c3ccccc3)CCCC2)cc(OC)c1OC | -24 | -3 | -2 | 1 | 5 | -7
Oc1ccc(/C=N/Nc2cc(N3CCCC3)nc(N3CCCC3)n2)cc1 | nt | -3 | 7 | -8 | 4 | nt
CC1(C(=O)Nc2cccc(OC(F)(F)F)c2)Cc2c(-c3ccc4c(c3)OCO4)ccnc2O1 (centres undefined) | -1 | 34* | 2 | 11 | 7 | -6
O=C1C=C(NCCc2cc(Br)c(O)c(Br)c2)C(=O)c2ncccc21 | -6 | 7 | 137* | -20 | nt | 13
COc1ccc(S(=O)(=O)Nc2ccc3c(c2)C(=O)N([C@@H](C)CO)C[C@@H](C)[C@@H](CN(C)C(=O)CCCN(C)C)OCCCC[C@@H](C)O3)cc1 | 2 | nt | nt | nt | 1 | 22
CCn1c(C)nc2cc(C(=O)N/N=C/c3ccc(O)cc3)ccc21 | -3 | 7 | -1 | -1 | nt | -3
O=S(=O)(O)c1cc(O)c2ccc(Nc3ccccc3)cc2c1 | 6 | nt | 105* | 0 | -19 | -26
C[C@H](CO)N1C[C@H](C)[C@H](CN(C)CC2CCCCC2)OCCCC[C@H](C)Oc2ccc(NS(=O)(=O)c3cn(C)cn3)cc2C1=O | -1 | nt | nt | nt | -1 | 2
CO[C@H]1CN(C)C(=O)c2cc(NC(=O)C3CCOCC3)ccc2OC[C@H](C)N(C(C)=O)C[C@@H]1C | 0 | 6 | nt | nt | 0 | 16
COc1ccccc1CN1CC(C(=O)NCCCc2ccc(F)cc2)CCC1=O (centres undefined) | 42* | 3 | -6 | 3 | -11 | -12
COc1ccc(CN(C)C[C@@H]2OCCCC[C@H](C)Oc3ccc(NC(=O)Cc4ccccc4)cc3C(=O)N([C@H](C)CO)C[C@H]2C)cc1 | nt | nt | nt | nt | -6 | nt
C[C@H]1CN([C@@H](C)CO)S(=O)(=O)c2ccc(C#CC3CCCC3)cc2O[C@H]1CN(C)C(=O)Cc1ccccc1 | 1 | nt | nt | nt | 3 | -6
CN(C)c1ccc(Nc2nc(N)c([N+](=O)[O-])c(N3CCOCC3)n2)cc1 | 30* | 6 | 23 | -2 | nt | 19
Cc1cccc(C(=O)NCc2nnc(SCC(=O)Nc3nncs3)n2C)c1 | -29 | -6 | 6 | 1 | 12 | 3
CC(=O)Nc1cccc(-c2ccnc3c2CC(C)(C(=O)Nc2cccc(C(C)=O)c2)O3)c1 (centres undefined) | 0 | -3 | 0 | 30* | -5 | 2
CC(C(=O)Nc1ccc(C(=O)O)c(O)c1)N1C(=O)/C(=C\c2ccco2)SC1=S (centres undefined) | nt | nt | nt | -2 | -1 | nt
CCCOc1ccc(C(=O)OCCN(CC)CC)cc1N | 4 | -1 | nt | -4 | 4 | 95*
CCOC(=O)c1ccc(CC(=O)c2oc3cc(O)ccc3c2C)o1 | 5 | nt | 2 | 0 | -4 | -103
CC/C(=C(\c1ccccc1)c1ccc(OCCN(C)C)cc1)c1ccccc1 | 30*! | -11 | nt | -6 | 12 | 18
NCCCC[C@H](N)c1nnc([C@H](CCC(=O)O)NC(=O)C2CCNCC2)o1 | 28* | 0 | nt | 1 | 34 | 4
Cc1ccc(NC(=O)CN(C)C(=O)Cc2ccc(Cl)c(Cl)c2)cc1 | 2 | 0 | 6 | 2 | 6 | -14
